Where a chain is given by its changes, count along the chain named.
Assays:
[1] = tested on: Mus musculus; assay: Compound at an intraperitoneal dose of 10 mg/Kg was tested for salivation in mice expressed as score; type: functional
Procedure, shortened: (§1)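 Male Cr1:CF1RBR mice, 20–30 g, in groups of five. Compound dissolved in distilled water, given ip at 10 mg/kg. Salivation and tremor scored 30 min after dosing on a 0–2 scale (0 = no effect, 1 = moderate, 2 = marked).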

[2] = target: T1, Muscarinic acetylcholine receptor M1 (Rattus norvegicus, UniProt P08482); assay: Binding affinity for muscarinic acetylcholine receptor M1 using [3H]oxotremorine-M (Oxo-M) radioligand in rat hippocampus membranes; type: cell membranes, Membrane
T1 sequence (P08482 whole entry): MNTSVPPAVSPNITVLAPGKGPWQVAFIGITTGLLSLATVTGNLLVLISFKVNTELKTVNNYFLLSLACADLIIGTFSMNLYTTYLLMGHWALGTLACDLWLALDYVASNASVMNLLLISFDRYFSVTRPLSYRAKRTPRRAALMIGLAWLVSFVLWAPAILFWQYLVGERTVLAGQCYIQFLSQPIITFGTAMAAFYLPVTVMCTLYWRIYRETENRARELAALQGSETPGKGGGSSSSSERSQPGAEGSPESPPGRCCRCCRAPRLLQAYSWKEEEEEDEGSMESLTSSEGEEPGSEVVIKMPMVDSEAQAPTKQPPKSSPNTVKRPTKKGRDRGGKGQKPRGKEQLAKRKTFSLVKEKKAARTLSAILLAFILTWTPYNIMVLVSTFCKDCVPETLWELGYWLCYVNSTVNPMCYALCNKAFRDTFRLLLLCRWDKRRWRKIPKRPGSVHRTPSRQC

[3] = target: T1, Muscarinic acetylcholine receptor M1; assay: Binding affinity for muscarinic acetylcholine receptor M1 using [3H]pirenzepine (Pz) radioligand in rat hippocampus membranes.; type: cell membranes
[4] = tested on: Mus musculus; assay: Intraperitoneal dose of 10 mg/Kg was tested for salivation in mice expressed as score.; type: functional; procedure, shortened: as §1
[5] = tested on: Mus musculus; assay: Compound at an intraperitoneal dose of 10 mg/Kg was tested for salivation in mice expressed as score; 1=Moderate salivation or tremor; type: functional; procedure, shortened: as §1
[6] = target: T2, Muscarinic acetylcholine receptor M1 (Homo sapiens, UniProt P11229); assay: Effective concentration required for stimulation of phosphoinositol (PI) hydrolysis in the A9 L cell line transfected with the Muscarinic acetylcholine receptor M1.; type: functional, cell-based, A9L
T2 sequence (P11229 whole entry): T1 sequence (P08482 whole entry) with V5A, S254T, S309P, K320R, G337A, V413I

[7] = tested on: Mus musculus; assay: Compound at an intraperitoneal dose of 10 mg/Kg was tested for salivation in mice expressed as score; 2=Marked salivation or tremor; type: functional; procedure, shortened: as §1

Structure (SMILES) | Score [1] | IC50 [2] | IC50 [3] | Score [4] | Score [5] | EC50 [6] | Score [7]
CSc1nsnc1OC1CN2CCC1CC2 (configuration not stated) | 0.4 | 17.5 nM | 42.5 nM | – | – | – | –
CCCOc1nsnc1OC1CN2CCC1CC2 (configuration not stated) | – | 12.5 nM | 44.5 nM | 0 | – | – | –
CCCCCCSc1nsnc1OC1CN2CCC1CC2 (configuration not stated) | – | 7.6 nM | 28.4 nM | – | 1 | 225 nM | –
CCCCCCOc1nsnc1OC1CN2CCC1CC2 (configuration not stated) | 0.2 | 11.7 nM | 42 nM | – | – | 259 nM | –
c1nsnc1OC1CN2CCC1CC2 (configuration not stated) | – | 537 nM | 833 nM | 0 | – | – | –
Clc1nsnc1OC1CN2CCC1CC2 (configuration not stated) | – | 98.5 nM | 63.5 nM | 0 | – | – | –
CCCCOc1nsnc1OCC[N+](C)(C)C | – | 36 nM | 41 nM | 0 | – | – | –
CCSCc1nsnc1OC1CN2CCC1CC2 (configuration not stated) | – | 66.5 nM | 79 nM | 0 | – | – | –
CCCCOc1nsnc1OC1CCNC1 (configuration not stated) | – | 158 nM | 361 nM | 0 | – | 4870 nM | –
CCCCOc1nsnc1OCCN(C)C | – | 67.5 nM | 68.5 nM | 0 | – | – | –
CCSc1nsnc1OC1CN2CCC1CC2 (configuration not stated) | – | 6.5 nM | 20 nM | 0 | – | – | –
CSCCc1nsnc1OC1CN2CCC1CC2 (configuration not stated) | – | 58.7 nM | 66 nM | 0 | – | – | –
CCCCCOc1nsnc1OC1CN2CCC1CC2 (configuration not stated) | – | 12.7 nM | 47.7 nM | 0 | – | 165 nM | –
CCCCOc1nsnc1OC1CCN(C)C1 (configuration not stated) | – | 42 nM | 44 nM | 0 | – | – | –
CCCSc1nsnc1OC1CN2CCC1CC2 (configuration not stated) | 0.8 | 2.9 nM | 21 nM | – | – | 431 nM | –
CCOc1nsnc1OC1CN2CCC1CC2 (configuration not stated) | – | 20 nM | 65.5 nM | 0 | – | – | –
CCCCOc1nsnc1OC1CNC1 | – | 105 nM | – | 0 | – | 6200 nM | –
CCCCOc1nccnc1OC1CN2CCC1CC2 (configuration not stated) | – | 38.2 nM | 22.3 nM | 0 | – | – | –

Structure (SMILES) | Score [1] | IC50 [2] | IC50 [3] | Score [4] | Score [5] | EC50 [6] | Score [7]
CCCCOc1nonc1OC1CN2CCC1CC2 (configuration not stated) | – | 252 nM | 91 nM | 0 | – | – | –
CCCCOc1nsnc1OC1CN2CCC1CC2 (configuration not stated) | 0.4 | 10.7 nM | 42.3 nM | – | – | 102 nM | –
CCCSc1nsnc1OC12CCCN(CC1)C2 (configuration not stated) | – | 5.2 nM | 6.8 nM | 0 | – | – | –
COc1nsnc1OC1CN2CCC1CC2 (configuration not stated) | – | 201 nM | 155 nM | 0 | – | – | –
CCCCSc1nsnc1OC1CN2CCC1CC2 (configuration not stated) | – | 2.5 nM | 5 nM | – | 1 | 22.3 nM | –
CCCCCSc1nsnc1OC1CN2CCC1CC2 (stereo in doubt; 18e) | 0.6 | 4.4 nM | 9 nM | – | – | 433 nM | –
CCCCCSc1nsnc1OC1CN2CCC1CC2 (stereo in doubt; 18f) | – | 6.4 nM | 3.7 nM | 0 | – | – | –
CCCCCSc1nsnc1OC1CN2CCC1CC2 (stereo in doubt; 18g) | 1.2 | 1.4 nM | 2.7 nM | – | – | 136 nM | –
CCCSc1nsnc1OC1CN2CCC1C2 (stereo in doubt; 26) | – | 0.76 nM | 4.4 nM | – | – | 1.9 nM | 2
CCCSc1nsnc1O[C@@H]1CC2CCN(C2)C1 (stereo in doubt; 27) | 0.2 | 2.8 nM | 7 nM | – | – | – | –
CCCSc1nsnc1OC1CN2CCCC1C2 (stereo in doubt; 28) | – | 0.38 nM | 0.55 nM | – | – | 1 nM | 2
CCCSc1nsnc1OC1CN2CCC1C2 (stereo in doubt; 32) | 1.8 | 5.5 nM | 66.7 nM | – | – | 162 nM | –
CCCSc1nsnc1O[C@@H]1CC2CCN(C2)C1 (stereo in doubt; 33) | – | 15 nM | 20 nM | 0 | – | – | –
CCCSc1nsnc1OC1CN2CCCC1C2 (stereo in doubt; 34) | – | 179 nM | 33 nM | 0 | – | – | –
CCCSc1nsnc1C1CN2CCC1C2 (stereo in doubt; 40) | – | 5.8 nM | – | – | – | – | –
CCCSc1nsnc1C1CN2CCC1C2 (stereo in doubt; 41) | – | 0.6 nM | – | – | – | – | –
CC(=O)OC1CN2CCC1CC2 (configuration not stated) [ACECLIDINE] | – | – | – | – | – | – | 2
CCCCCCOc1nsnc1C1=CCCN(C)C1 [XANOMELINE] | – | – | – | 0 | – | – | –

From ChEMBL document CHEMBL1131461 (J Med Chem, 1998)
